Screening results from PubChem.
An excerpt weighted towards active compounds, which were near 2% of everything screened.
Ecoli rRNA inh – inhibitors of bacterial rRNA selective over humanized ribosomes. AID 720706. 350,000 compounds, 1.6% hits. E. coli WT GFP vs humanized-ribosome RFP mutants, fluorescence, 24 h; stronger effect = lower value; DMSO median 0, no signal -100. GFP signal change (wild-type ribosome), % (test concentration not listed);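 active = significant combined selectivity score with lowered wild-type GFP, culture density cut under 30%, mutant RFP and density less affected; inactive = any of these conditions unmet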
PglD DTNB – inhibitors of Campylobacter jejuni PglD acetyltransferase | 360,000 compounds, 0.098% hits | inhibition, % at 12.5 µM | purified PglD enzyme, DTNB colorimetric CoA detection; in the data active = inhibition above about 16%, passing the limit was not always enough
RAD54 inh – RAD54 (human) branch migration inhibition | AID 602329 | inhibition, % at 10.4 µM | 360,000 compounds, 0.14% hits | RAD54 Holliday junction branch migration, FAM/BHQ fluorescence;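 active = mean normalized replicate activity at least 40 and at least half of replicates scoring 40 or more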;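 note: 0% = median of neutral control wells and 100% = median of positive control wells; inhibitors cause a drop in the FAM fluorescence signal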
Target sequence (Q92698 whole entry, looked up): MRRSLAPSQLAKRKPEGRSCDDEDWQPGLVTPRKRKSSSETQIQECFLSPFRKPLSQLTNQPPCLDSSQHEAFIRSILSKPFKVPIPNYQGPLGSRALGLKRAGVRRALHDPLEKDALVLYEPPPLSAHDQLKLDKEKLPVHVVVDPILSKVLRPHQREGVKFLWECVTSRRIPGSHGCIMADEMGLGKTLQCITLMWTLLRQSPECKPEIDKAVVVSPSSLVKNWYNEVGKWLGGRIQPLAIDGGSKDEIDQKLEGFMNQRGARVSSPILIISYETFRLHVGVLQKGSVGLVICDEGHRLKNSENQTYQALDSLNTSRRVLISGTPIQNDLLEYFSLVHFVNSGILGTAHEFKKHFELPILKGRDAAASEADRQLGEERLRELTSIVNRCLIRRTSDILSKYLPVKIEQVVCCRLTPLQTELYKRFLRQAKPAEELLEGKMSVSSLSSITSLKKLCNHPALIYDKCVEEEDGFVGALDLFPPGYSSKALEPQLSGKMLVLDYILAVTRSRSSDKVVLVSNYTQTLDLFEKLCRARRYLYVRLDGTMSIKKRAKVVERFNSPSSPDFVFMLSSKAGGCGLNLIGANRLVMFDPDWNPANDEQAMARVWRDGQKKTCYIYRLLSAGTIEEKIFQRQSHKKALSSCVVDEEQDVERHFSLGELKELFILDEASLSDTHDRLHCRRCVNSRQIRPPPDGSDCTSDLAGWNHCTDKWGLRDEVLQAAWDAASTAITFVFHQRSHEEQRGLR
XiGFP reactiv – X-chromosome reactivation activator | XiGFP mouse fibroblasts, % GFP-positive cells imaging, 3 d; cells co-treated with 5-aza-dC sensitizer; scaled so ellipticine positive control = 100% | activation, % at 7.58 µM | 360,000 compounds, 0.055% hits;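 active = mean normalized replicate activation at least 10% and every replicate at or above 10%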;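 note: 0% = median of on-plate neutral control wells and 100% = ellipticine 6 µM median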
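Material: XiGFP fibroblasts, SV40-immortalized; Buffer or medium: DMEM containing 5-aza-dC; Compound dosing: single point; Times: 3 days compound exposure.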
E-sel inducer – E-selectin induction on HUVECs. HUVEC E-selectin immunofluorescence imaging; normalized: neutral wells 0, TNF-alpha wells 100. activation, % at 7.58 µM. 260,000 compounds, 0.37% hits;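 active = mean E-selectin-positive cell signal at least 10% of the positive control, reached in at least 60% of replicates, without over 20% cell loss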
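System: HUVEC, human umbilical vein endothelial cells; quantity: 3,000 cells/well; buffer or medium: EGM-2 medium, gelatin-coated wells; dosing: single-point compound dose; detection: immunofluorescence imaging; evaluation: % PE-positive cells; benchmarks: TNF-alpha, DMSO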
RAD52 inh – blocks human RAD52 DNA annealing; 360,000 compounds, 0.46% hits; recombinant RAD52 DNA annealing, FRET fluorescence; inhibition, % at 18.7 µM; P43351;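 active = every replicate showing at least 50% inhibition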
Active calls of the source: *; i = inactive; ? = inconclusive; nt = no result shown.

SMILES | Ecoli rRNA inh | PglD DTNB | RAD54 inh | XiGFP reactiv | E-sel inducer | RAD52 inh
CO[C@H]1CN(C)C(=O)c2cc(NC(C)=O)ccc2OC[C@H](C)N(C(=O)CC2CC2)C[C@H]1C | 0 | 1 | -13 | 0 | 0 | -9
Cc1ccc([N+](=O)[O-])cc1S(=O)(=O)NCCc1c(C)[nH]c2c(C)cccc12 | -20* | 5 | 3 | 0 | 0 | -6
COc1ccccc1-c1cc(C(=O)NN)[nH]n1 | -20* | 1 | -11 | 0 | 23 | -1
C[C@H]1CN([C@@H](C)CO)C(=O)CCCn2nncc2CO[C@@H]1CN(C)C(=O)c1cc(-c2ccccc2)on1 | 3 | -1 | 7 | 0 | 0 | -6
COc1ccc([C@@H]2CC=C(C(=O)O)[C@H](c3cccc(Cl)c3)N2S(=O)(=O)c2ccc(Cl)cc2)cc1 | -39 | -3 | 7 | 0 | 0 | -6
O=C(c1cc2c(c(-c3cccc(Br)c3)n1)[C@@H](CCO)NC2)N1CCCCC1 | 0 | nt | nt | 0 | 132* | nt
Cc1ccc2[nH]c(C)c(/C=C/c3cc[n+](C)cc3)c2c1 | 58 | -3 | i | 45* | 0 | i
COc1cc(/C=C/c2ccc3cccc(O)c3n2)ccc1O | -59 | -6 | 4 | 2 | 0 | -20
C[C@@H]1CN([C@H](C)CO)C(=O)c2cc(N(C)C)ccc2O[C@@H](C)CCCCO[C@H]1CN(C)Cc1ccc(C(=O)O)cc1 | 0 | 0 | -3 | 0 | 0 | -14
Cc1nc2nc(-c3ccccc3)cn2nc1C | -26* | -3 | -2 | nt | nt | -2
CN(C)CCCN(C(=O)CCc1ccccc1)c1nc2ccc(Br)cc2s1 | -57 | 4 | 6 | 0 | nt | 41
COc1cccc(C(=O)Oc2c(Br)cc(Br)cc2/C=N/NC(=O)c2cc(C)[nH]n2)c1 | -20* | nt | nt | 0 | nt | -25
COc1ccc(S(=O)(=O)N(C)C[C@H]2OCCCC[C@H](C)Oc3ccc(NC(=O)Nc4cccc5ccccc45)cc3C(=O)N([C@@H](C)CO)C[C@@H]2C)cc1 | 2 | 4 | -8 | 0 | 1 | -3
CN1c2ccc(Br)cc2[C@@H]2[C@@H](CCN2C(=O)c2cccc(F)c2)[C@@H]1CO | -7 | 5 | -11 | 0 | 0 | 7
COc1ccc(Nc2nc(N3CCN(S(C)(=O)=O)CC3)nc3ccccc23)c(OC)c1 | 12 | -4 | 10 | 0 | nt | 0
Nc1nonc1-n1nnc(C(=O)N/N=C/c2ccccc2Cl)c1CSc1ccccc1 | -18* | -2 | -5 | 0 | 5 | -8
CCOc1ccc(C2C(C(=O)c3ccco3)=C(O)C(=O)N2Cc2cccnc2)cc1 (stereo unspecified) | nt | nt | nt | nt | 2 | nt
CCN(c1cccc2ccccc12)S(=O)(=O)c1ccc(Cl)nc1 | -22* | -3 | 4 | 0 | nt | -4
Cc1c(C(=O)NCc2ccco2)oc2ccccc12 | -5 | -2 | 20 | 0 | 48* | -7
C[C@H](CO)N1C[C@H](C)[C@H](CN(C)S(=O)(=O)c2ccc(F)cc2)Oc2ncc(-c3cccc(C(F)(F)F)c3)cc2C1=O | -2 | 1 | 0 | 0 | 0 | 19
COc1cccc(/C=N/NC(=O)c2c(-c3ccccc3)noc2C)c1OC | -20* | -10 | -10 | 0 | nt | -13
COc1ccc(NS(=O)(=O)c2ccc(Cl)c(NC(=O)c3ccccc3F)c2)cc1 | -13* | 1 | -19 | 0 | 0 | -10
Cn1c(N)c(C(=O)COC(=O)CCc2ccccc2)c(=O)n(C)c1=O | -14 | 0 | 8 | 0 | 107* | -5
O=C(Cc1c(Cl)cccc1Cl)Nc1cccnc1 | 4 | nt | nt | 0 | 2 | -3
COc1cc(OC)c(C(=O)OCC(=O)N(Cc2ccccc2)C(C)(C)C)cc1OC | -30* | nt | nt | 0 | 0 | -5
COc1ccc(S(=O)(=O)Nc2ccc3c(c2)CC(=O)N([C@@H](C)CO)C[C@H](C)[C@H](CN(C)C(=O)NC2CCCCC2)O3)cc1 | 0 | 0 | 2 | 0 | ? | -11
